Measured values as given in ChEMBL document CHEMBL1142952, “Design, synthesis, and activity of 2-imidazol-1-ylpyrimidine derived inducible nitric oxide synthase dimerization inhibitors” (J Med Chem, 2007).
Activity calls are given as the source filed them.

Key:
[1] = Inhibition of tetracycline system-induced human NOS expressed in SF9 cells
How it was run: (§1)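 SF9 cells carrying a tetracycline-induced system expressing one NOS isoform (iNOS, ecNOS or bcNOS); cellular NO formation inhibition measured, compounds up to 10 µM.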

[2] = test system: BSC-1; test: Selectivity ratio, IC50 for ecNOS/IC50 for iNOS using vaccinia virus-induced system in BSC1 cells; format: cell-based; settings: Homo sapiens
How it was run: (§2)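 For each compound, the IC50 against bcNOS (b/i) or ecNOS (e/i) is divided by the iNOS IC50 from the same BSC-1 vaccinia system.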

[3] = test system: Sf9; test: Selectivity ratio, IC50 for ecNOS/IC50 for iNOS using tetracycline-induced system in SF9 cells; format: cell-based; settings: Homo sapiens; how it was run: as §1
[4] = target: Nitric oxide synthase, inducible (Homo sapiens, UniProt P35228); test: Inhibition of cytokine-induced iNOS expressed in human A172 cells assessed as inhibition of NO formation; format: cell-based, A 172
[5] = test system: BSC-1; test: Selectivity ratio, IC50 for bcNOS/IC50 for iNOS using vaccinia virus-induced system in BSC1 cells; format: cell-based; settings: Homo sapiens; how it was run: as §2
[6] = Inhibition of vaccinia virus system-induced human NOS expressed in BSC1 cells; format: cell-based; settings: bsc-1
[7] = test system: Sf9; test: Selectivity ratio, IC50 for bcNOS/IC50 for iNOS using tetracycline-induced system in SF9 cells; format: cell-based; settings: Homo sapiens; how it was run: as §1
[8] = target: Nitric oxide synthase, inducible (Rattus norvegicus) (UniProt Q06518); test: Activity against rat cerebellum iNOS upto 1 uM
[9] = Clearance in dog at 3 mg/kg; format: ADME, organism-based, Canis lupus familiaris; set-up: dose 3 mg/kg; settings: in vivo
[10] = Half life in rat at 10 mg/kg, iv; format: ADME, organism-based; set-up: dose 10 mg/kg, route intravenous; settings: in vivo
[11] = Bioavailability in po and iv dosed rat 10 mg/kg, po; format: ADME, organism-based; settings: in vivo
[12] = Half life in dog at 3 mg/kg, iv; format: ADME, organism-based, Canis lupus familiaris; set-up: dose 3 mg/kg, route intravenous; settings: in vivo
[13] = test system: Rattus norvegicus; test: Amelioration of adjuvant-induced arthritis in sc dosed Lewis rat; format: functional, organism-based
How it was run: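 Adult male Lewis rats immunized intradermally at the proximal tail with Mycobacterium butyricum in incomplete Freund's adjuvant (10 mg/mL, 0.1 mL). Starting the next day, dosed subcutaneously at 3, 10 or 30 mg/kg or vehicle twice daily (12 h apart); naive group untreated; 10 rats per group. Weighed and clinically scored (0-4 per limb) 3 times weekly; radiological scoring; sacrifice at day 34-35.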

[14] = Bioavailability in dog at 3 mg/kg, po; format: ADME, organism-based, Canis lupus familiaris; settings: in vivo

Sequence of Nitric oxide synthase, inducible (P35228 whole entry): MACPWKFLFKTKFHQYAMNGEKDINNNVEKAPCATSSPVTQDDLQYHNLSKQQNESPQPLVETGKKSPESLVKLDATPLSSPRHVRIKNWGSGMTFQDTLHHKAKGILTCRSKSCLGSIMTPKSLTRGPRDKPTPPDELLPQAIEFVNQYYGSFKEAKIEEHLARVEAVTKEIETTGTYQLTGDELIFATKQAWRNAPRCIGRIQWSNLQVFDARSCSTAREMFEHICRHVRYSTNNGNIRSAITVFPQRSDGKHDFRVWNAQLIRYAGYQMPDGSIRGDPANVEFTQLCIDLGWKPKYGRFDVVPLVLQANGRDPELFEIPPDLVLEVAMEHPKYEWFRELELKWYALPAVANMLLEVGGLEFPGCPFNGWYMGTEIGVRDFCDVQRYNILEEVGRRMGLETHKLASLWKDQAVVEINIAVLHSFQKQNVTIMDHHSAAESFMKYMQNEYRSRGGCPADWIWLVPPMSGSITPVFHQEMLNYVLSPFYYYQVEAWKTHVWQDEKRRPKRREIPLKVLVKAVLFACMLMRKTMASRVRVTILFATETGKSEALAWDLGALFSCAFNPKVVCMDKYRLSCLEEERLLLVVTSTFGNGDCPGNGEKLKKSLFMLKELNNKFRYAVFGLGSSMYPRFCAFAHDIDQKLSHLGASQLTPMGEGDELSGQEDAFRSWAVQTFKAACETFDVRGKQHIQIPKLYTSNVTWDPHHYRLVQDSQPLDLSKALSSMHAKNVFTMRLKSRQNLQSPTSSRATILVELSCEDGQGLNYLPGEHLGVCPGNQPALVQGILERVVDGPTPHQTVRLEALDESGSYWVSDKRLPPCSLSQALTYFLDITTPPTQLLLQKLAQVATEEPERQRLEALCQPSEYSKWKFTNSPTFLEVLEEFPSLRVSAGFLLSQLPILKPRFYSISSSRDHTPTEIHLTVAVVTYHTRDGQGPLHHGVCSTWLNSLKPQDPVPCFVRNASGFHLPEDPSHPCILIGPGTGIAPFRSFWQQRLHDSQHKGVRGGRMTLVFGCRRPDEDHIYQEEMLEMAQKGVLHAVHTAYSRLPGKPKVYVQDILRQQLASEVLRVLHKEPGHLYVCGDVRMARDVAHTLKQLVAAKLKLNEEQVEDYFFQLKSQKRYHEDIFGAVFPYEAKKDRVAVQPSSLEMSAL
Sequence of Nitric oxide synthase, inducible (Rattus norvegicus) (Q06518 whole entry): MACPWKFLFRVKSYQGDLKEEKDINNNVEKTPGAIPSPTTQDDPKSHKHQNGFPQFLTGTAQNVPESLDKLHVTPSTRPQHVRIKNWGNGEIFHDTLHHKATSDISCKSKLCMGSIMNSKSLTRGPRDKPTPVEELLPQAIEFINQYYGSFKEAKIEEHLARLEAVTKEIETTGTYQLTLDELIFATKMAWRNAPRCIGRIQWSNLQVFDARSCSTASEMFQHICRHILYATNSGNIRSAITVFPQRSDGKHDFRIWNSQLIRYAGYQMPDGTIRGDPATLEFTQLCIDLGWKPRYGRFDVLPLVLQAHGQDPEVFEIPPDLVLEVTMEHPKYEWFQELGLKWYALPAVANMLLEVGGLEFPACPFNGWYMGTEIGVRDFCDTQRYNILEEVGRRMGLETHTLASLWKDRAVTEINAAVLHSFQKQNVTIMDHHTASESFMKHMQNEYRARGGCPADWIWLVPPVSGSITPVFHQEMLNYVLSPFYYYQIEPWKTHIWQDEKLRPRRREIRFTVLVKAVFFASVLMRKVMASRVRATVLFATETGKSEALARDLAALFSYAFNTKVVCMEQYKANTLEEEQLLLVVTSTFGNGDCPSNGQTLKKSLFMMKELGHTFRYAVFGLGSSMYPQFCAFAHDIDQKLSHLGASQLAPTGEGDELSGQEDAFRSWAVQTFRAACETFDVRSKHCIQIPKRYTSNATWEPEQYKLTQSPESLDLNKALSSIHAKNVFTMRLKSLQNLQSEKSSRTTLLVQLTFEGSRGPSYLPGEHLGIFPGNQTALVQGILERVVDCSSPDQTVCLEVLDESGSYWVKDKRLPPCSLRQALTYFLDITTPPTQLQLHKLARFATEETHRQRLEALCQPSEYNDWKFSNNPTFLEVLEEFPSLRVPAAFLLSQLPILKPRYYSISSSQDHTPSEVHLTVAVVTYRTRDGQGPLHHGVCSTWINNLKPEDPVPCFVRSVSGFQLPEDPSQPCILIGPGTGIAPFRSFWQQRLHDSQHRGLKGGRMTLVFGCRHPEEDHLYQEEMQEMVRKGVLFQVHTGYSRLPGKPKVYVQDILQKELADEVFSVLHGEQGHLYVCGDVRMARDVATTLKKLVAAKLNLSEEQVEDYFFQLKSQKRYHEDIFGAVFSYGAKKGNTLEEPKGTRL

Row | SMILES | IC50 [1] [nM] | Ratio IC50 [2] | Ratio IC50 [3] | IC50 [4] [nM] | Ratio IC50 [5] | IC50 [6] [nM] | Ratio IC50 [7] | Activity [8] | clearance [9] [mL/min/kg] | half-life [10] [h] | bioavailability [11] [%] | half-life [12] [h] | Activity [13] | bioavailability [14] [%]
1 | COC(=O)N1CCN(c2ccnc(-n3ccnc3)n2)C(CC(=O)NCc2ccc3c(c2)OCO3)C1 (stereo unspecified) | 12 | 1700 | 82 | 0.38 | 5 | 24 | 25 | inactive | – | – | – | – | – | –
2 | O=C(C[C@H]1CCCN1c1ccnc(-n2ccnc2)n1)NCc1ccc2c(c1)OCO2 | 5.5 | 2900 | 47 | 0.28 | 5 | 5.6 | 6 | inactive | – | – | – | – | – | –
3 | CCc1cc(N2CCC[C@@H]2C(=O)NCCc2ccc3c(c2)OCO3)nc(-n2ccnc2)n1 | 16 | > 3800 | 170 | 0.52 | 67 | 25 | 280 | inactive | – | – | – | – | – | –
4 | COC(=O)N1CCN(c2ccnc(-n3ccnc3)n2)[C@@H](CC(=O)NCc2ccc3c(c2)OCO3)C1 | 10 | 1100 | 32 | 0.24 | 6 | 18 | 16 | inactive | – | – | – | – | – | –
5 | O=C(NCCc1ccc2c(c1)OCO2)[C@H]1CCCN1c1ccnc(-n2ccnc2)n1 | 11 | > 2000 | 181 | 0.48 | 19 | 25 | 74 | inactive | – | – | – | – | – | –
6 | Cc1cc(N2CCN(C(=O)C(C)C)[C@H](CC(=O)NCc3ccc4c(c3)OCO4)C2)nc(-n2ccnc2)n1 | 130 | > 400 | 74 | 0.75 | 29 | 350 | 80 | inactive | – | – | – | – | – | –
7 | Cc1cc(N2CCN(C(=O)C(C)C)C(CC(=O)NCc3ccc4c(c3)OCO4)C2)nc(-n2ccnc2)n1 (stereo unspecified) | 46 | > 300 | 240 | 1.9 | 80 | 80 | 120 | inactive | – | – | – | – | – | –
8 | O=C(CC1CCCCN1c1nccc(-n2ccnc2)n1)NCc1ccc2c(c1)OCO2 (stereo unspecified) | – | > 500 | – | 52 | 6 | 220 | – | inactive | – | – | – | – | – | –
9 | CS(=O)(=O)N1CCN(c2ccnc(-n3ccnc3)n2)C(CC(=O)NCc2ccc3c(c2)OCO3)C1 (stereo unspecified) | – | > 1000 | – | 0.7 | 12 | 74 | – | inactive | – | – | – | – | – | –
10 | CCc1cc(N2CCC[C@@H]2CC(=O)NCc2ccc3c(c2)OCO3)nc(-n2ccnc2)n1 | 7.1 | 7800 | 65 | 0.13 | 15 | 7.5 | 18 | inactive | – | – | – | – | – | –
11 | Cc1cc(N2CCC[C@@H]2C(=O)NCCc2ccc3c(c2)OCO3)nc(-n2ccnc2)n1 | 14 | > 5000 | 540 | 0.29 | 62 | 20 | 327 | inactive | 4.5 | 0.7 | 21 | 2.5 | inactive | 71
12 | O=C(CC1CN(C(=O)OCc2ccccc2)CCN1c1ccnc(-n2ccnc2)n1)NCc1ccc2c(c1)OCO2 (stereo unspecified) | – | 660 | – | 0.8 | 7 | 18 | – | inactive | – | – | – | – | – | –
13 | COc1ccc(CCNC(=O)CC2CCCCN2c2ccnc(-n3ccnc3)n2)cc1 (stereo unspecified) | – | > 1000 | – | 3.5 | 8 | 42 | – | inactive | – | – | – | – | – | –
14 | Cc1cc(N2CCC[C@@H]2CC(=O)NCc2ccc3c(c2)OCO3)nc(-n2ccnc2)n1 | 4.5 | 1000 | 91 | 0.12 | 8 | 5.9 | 27 | inactive | – | – | – | – | – | –
15 | O=C(CC1CCCCN1c1cc(-c2ccccc2)nc(-n2ccnc2)n1)NCc1ccc2c(c1)OCO2 (stereo unspecified) | – | 36 | – | 67 | 4 | 450 | – | inactive | – | – | – | – | – | –
16 | Cc1cc(N2CCN(Cc3ccccc3)C(CC(=O)NCc3ccc4c(c3)OCO4)C2)nc(-n2ccnc2)n1 (stereo unspecified) | – | 350 | – | 25 | 130 | 160 | – | inactive | – | – | – | – | – | –
17 | O=C(CC1CCCCN1c1ccnc(-n2ccnc2)n1)NCc1ccc(F)cc1 (stereo unspecified) | – | 490 | – | 3 | 5 | 210 | – | inactive | – | – | – | – | – | –
18 | O=C(CC1CN(Cc2cccc3ccccc23)CCN1c1ccnc(-n2ccnc2)n1)NCc1ccc2c(c1)OCO2 (stereo unspecified) | – | 40 | – | 69 | 7 | 120 | – | inactive | – | – | – | – | – | –
19 | O=C(CC1CCCCN1c1cc(-n2ccnc2)nc(-n2ccnc2)n1)NCc1ccc2c(c1)OCO2 (stereo unspecified) | – | 130 | – | 35 | 13 | 515 | – | inactive | – | – | – | – | – | –
20 | O=C(CC1CCCCN1c1ccnc(-n2ccnc2)n1)NCc1ccc2c(c1)OCO2 (stereo unspecified) | – | 520 | – | 0.5 | 5 | 7 | – | inactive | – | – | – | – | – | –
21 | COc1cccc(CNC(=O)CC2CCCCN2c2ccnc(-n3ccnc3)n2)c1 (stereo unspecified) | – | > 430 | – | 3.7 | 4 | 230 | – | inactive | – | – | – | – | – | –
22 | CC(C)OC(=O)N1CCN(c2ccnc(-n3ccnc3)n2)C(CC(=O)NCc2ccc3c(c2)OCO3)C1 (stereo unspecified) | – | 800 | – | 1 | 4 | 24 | – | inactive | – | – | – | – | – | –
23 | CC(C)CCN1CCN(c2ccnc(-n3ccnc3)n2)C(CC(=O)NCc2ccc3c(c2)OCO3)C1 (stereo unspecified) | – | 1000 | – | 1 | 6 | 10 | – | inactive | – | – | – | – | – | –
24 | O=C(CC1CCCCN1c1ccnc(-n2ccnc2)n1)NCc1ccc(OC(F)(F)F)cc1 (stereo unspecified) | – | 220 | – | 19 | 5 | 140 | – | inactive | – | – | – | – | – | –
